Experiments:
[1] = molecular target: T1, Cytochrome P450 3A4 (Homo sapiens, UniProt P08684); test: Inhibition of human CYP3A4 coexpressed in Escherichia coli with human NADPH reductase using nifedipine as substrate at 0.1 to 100 uM by fluorescence assay; type: ADME; conditions: TDE = time-dependent effect
[2] = molecular target: Cytochrome P450 2D6 (Homo sapiens, UniProt P10635); test: Inhibition of CYP2D6 (unknown origin) coexpressed in Escherichia coli with human NADPH reductase using 4-methylaminomethyl-7-methoyxycoumarin as substrate after 10 mins by fluorescence assay; type: ADME
Sequence of Cytochrome P450 2D6 (P10635 whole entry, canonical isoform): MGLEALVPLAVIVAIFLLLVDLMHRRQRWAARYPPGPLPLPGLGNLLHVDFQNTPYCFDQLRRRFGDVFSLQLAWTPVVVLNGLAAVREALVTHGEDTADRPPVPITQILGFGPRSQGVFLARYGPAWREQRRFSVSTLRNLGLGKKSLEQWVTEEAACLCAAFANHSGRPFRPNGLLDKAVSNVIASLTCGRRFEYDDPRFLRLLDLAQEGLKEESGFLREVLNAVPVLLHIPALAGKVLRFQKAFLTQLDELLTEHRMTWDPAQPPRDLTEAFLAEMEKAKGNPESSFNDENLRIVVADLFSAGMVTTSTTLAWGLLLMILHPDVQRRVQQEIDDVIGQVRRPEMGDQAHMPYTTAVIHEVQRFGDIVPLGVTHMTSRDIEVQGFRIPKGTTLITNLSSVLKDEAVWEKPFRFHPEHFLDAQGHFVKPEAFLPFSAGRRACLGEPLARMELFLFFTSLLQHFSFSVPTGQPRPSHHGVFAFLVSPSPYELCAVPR
Outline: (§1)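 Recombinant CYP co-expressed in E. coli with human NADPH reductase, incubated with an isoform-specific pro-fluorescent substrate and compound (nine concentrations, 0.1-100 µM) plus a 0.2 mM NADPH regenerating system for 10 min at 37°C. Fluorescent metabolite formation was monitored.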

[3] = Fraction unbound in human blood after 4 hrs by LC-MS/MS analysis; type: ADME, tissue-based
Outline: (§2)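 Fresh blood (CD rat, CD1 mouse, Beagle dog, single human donor) spiked at 1000 ng/mL and dialysed against PBS by rapid equilibrium dialysis for 4 h at 37°C. Matrix-matched LC-MS/MS; unbound fraction taken from the buffer/blood peak area ratio.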

[4] = system: Salmonella typhimurium; test: Mutagenicity in Salmonella typhimurium by Ames test; type: toxicity, organism-based; conditions: salmonella enterica subsp. enterica serovar typhimurium
[5] = Intrinsic clearance in beagle dog hepatocytes at 0.5 uM after 2 hrs by LC-MS/MS analysis; type: ADME, cell-based, Canis lupus familiaris, Hepatocyte
Outline: (§3)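 Compound at 0.5 µM incubated with pooled cryopreserved hepatocytes (0.7 million cells/mL) in Williams Medium E at 37°C under CO2/O2. Supernatants analysed by LC-MS/MS. CLi was derived from a first-order rate constant, scaled with 1.2x10^8 cells/g liver (human, rat, mouse) or 2.4x10^8 cells/g liver (dog).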

[6] = Intrinsic clearance in cynomolgus monkey hepatocytes at 0.5 uM after 2 hrs by LC-MS/MS analysis; type: ADME, cell-based, Macaca fascicularis, Hepatocyte
[7] = Fraction unbound in CD1 mouse blood after 4 hrs by LC-MS/MS analysis; type: ADME, tissue-based; outline: as §2
[8] = system: Hepatocyte; test: Intrinsic clearance in human hepatocytes at 0.5 uM after 2 hrs by LC-MS/MS analysis; type: ADME, cell-based; outline: as §3
[9] = molecular target: T2, Sphingosine 1-phosphate receptor 4 (Homo sapiens, UniProt O95977); test: Agonist activity at human S1P4 receptor expressed in CHO-K1 cells by aequorin calcium accumulation assay; type: functional, cell-based
T2 sequence (O95977 whole entry): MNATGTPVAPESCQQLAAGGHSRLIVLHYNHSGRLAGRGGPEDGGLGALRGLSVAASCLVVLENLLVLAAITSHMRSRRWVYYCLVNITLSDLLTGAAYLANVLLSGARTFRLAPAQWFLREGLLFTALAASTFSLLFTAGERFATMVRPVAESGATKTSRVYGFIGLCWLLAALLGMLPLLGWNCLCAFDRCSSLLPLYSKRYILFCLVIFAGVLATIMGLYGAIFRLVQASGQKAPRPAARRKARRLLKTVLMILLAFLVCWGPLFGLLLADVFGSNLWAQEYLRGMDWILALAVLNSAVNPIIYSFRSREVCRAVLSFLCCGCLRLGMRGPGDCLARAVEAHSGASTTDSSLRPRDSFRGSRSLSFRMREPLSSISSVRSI
Outline: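 CHO-K1 aequorin lines revived in DMEM F12 with 10% charcoal-stripped FBS, recovered 30 min at 37°C, then loaded 18-24 h at room temperature in the dark with 5 µM coelenterazine at 2.5x10^6 cells/mL. Cells were added at 1x10^5/well to compound, and flash luminescence was recorded immediately.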

[10] = Lipophilicity, log D of the compound at pH 2 by chromatography; type: physicochemical; conditions: buffer
[11] = molecular target: Sphingosine 1-phosphate receptor 1 (Homo sapiens, UniProt P21453); test: Agonist activity at human S1P1 receptor expressed in CHO-K1 EDG1 cells by beta-arrestin recruitment assay; type: cell-based
Sequence of Sphingosine 1-phosphate receptor 1 (P21453 whole entry, the tested form may be a part): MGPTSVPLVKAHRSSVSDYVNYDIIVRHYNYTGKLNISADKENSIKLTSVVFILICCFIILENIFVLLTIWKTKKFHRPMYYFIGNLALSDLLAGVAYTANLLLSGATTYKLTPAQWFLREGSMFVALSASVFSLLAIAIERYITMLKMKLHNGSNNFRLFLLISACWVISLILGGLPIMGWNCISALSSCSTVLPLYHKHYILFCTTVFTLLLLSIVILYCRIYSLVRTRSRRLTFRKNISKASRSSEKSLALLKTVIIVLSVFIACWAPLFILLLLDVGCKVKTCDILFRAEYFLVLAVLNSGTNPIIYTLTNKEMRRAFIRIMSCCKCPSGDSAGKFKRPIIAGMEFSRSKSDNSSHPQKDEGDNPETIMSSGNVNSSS
Outline: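 CHO-K1 cells stably expressing beta-arrestin 2 and S1P1 fused to complementing beta-galactosidase fragments; grown to 80% confluency, harvested enzyme-free, resuspended in HEPES/BSA assay buffer pH 7.4. Cells at 1x10^4/well added to compound in DMSO, 90 min at 37°C/5% CO2, then 15 min at room temperature; chemiluminescent detection mix 60 min at room temperature, luminescence read.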

[12] = Fraction unbound in CD rat blood after 4 hrs by LC-MS/MS analysis; type: ADME, tissue-based; outline: as §2
[13] = Lipophilicity, log D of the compound at pH 10.5 by chromatography; type: physicochemical; conditions: buffer
[14] = Oral bioavailability in rat; type: ADME, organism-based; conditions: in vivo
[15] = molecular target: Cytochrome P450 2C9 (Homo sapiens, UniProt P11712); test: Inhibition of CYP2C9 (unknown origin) coexpressed in Escherichia coli with human NADPH reductase using 7-methoxy-4-trifluoromethylcoumarin-3-acetic acid as substrate after 10 mins by fluorescence assay; type: ADME; outline: as §1
Sequence of Cytochrome P450 2C9 (P11712 whole entry): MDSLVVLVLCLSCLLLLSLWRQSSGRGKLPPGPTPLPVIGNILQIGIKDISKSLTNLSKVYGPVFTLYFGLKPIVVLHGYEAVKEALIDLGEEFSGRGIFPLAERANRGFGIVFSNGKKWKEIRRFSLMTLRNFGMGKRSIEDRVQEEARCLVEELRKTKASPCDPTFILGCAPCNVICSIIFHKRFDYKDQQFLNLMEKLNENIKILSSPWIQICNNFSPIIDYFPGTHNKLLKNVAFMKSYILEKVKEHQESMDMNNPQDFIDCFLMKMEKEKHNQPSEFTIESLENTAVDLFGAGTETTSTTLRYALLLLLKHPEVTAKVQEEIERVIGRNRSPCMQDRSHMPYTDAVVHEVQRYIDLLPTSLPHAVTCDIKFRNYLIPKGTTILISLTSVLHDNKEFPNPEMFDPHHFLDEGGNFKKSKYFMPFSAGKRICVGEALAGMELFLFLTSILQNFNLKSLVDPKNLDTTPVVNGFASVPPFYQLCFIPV

[16] = molecular target: T1, Cytochrome P450 3A4; test: Inhibition of human CYP3A4 by VR metabolism assay; type: ADME
[17] = Lipophilicity, log D of the compound at pH 7.4 by chromatography; type: physicochemical; conditions: buffer
[18] = molecular target: Cytochrome P450 2C19 (Homo sapiens, UniProt P33261); test: Inhibition of CYP2C19 (unknown origin) coexpressed in Escherichia coli with human NADPH reductase using 3-butyryl-7-methoxycoumarin as substrate after 10 mins by fluorescence assay; type: ADME; outline: as §1
Sequence of Cytochrome P450 2C19 (P33261 whole entry): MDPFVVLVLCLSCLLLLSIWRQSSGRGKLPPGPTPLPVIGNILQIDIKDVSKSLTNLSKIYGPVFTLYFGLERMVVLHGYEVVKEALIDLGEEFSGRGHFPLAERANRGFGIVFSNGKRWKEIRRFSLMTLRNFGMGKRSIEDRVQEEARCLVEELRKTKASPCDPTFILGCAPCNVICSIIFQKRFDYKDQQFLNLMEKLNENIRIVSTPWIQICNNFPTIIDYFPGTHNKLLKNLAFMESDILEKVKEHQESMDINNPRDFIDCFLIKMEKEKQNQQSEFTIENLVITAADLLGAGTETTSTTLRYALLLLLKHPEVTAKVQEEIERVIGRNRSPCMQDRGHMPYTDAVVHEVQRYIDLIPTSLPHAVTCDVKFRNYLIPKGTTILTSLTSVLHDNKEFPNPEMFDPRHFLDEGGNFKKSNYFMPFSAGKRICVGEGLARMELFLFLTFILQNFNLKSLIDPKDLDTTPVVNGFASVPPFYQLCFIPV

[19] = molecular target: T1, Cytochrome P450 3A4; test: Inhibition of human CYP3A4 coexpressed in Escherichia coli with human NADPH reductase using atorvastatin as substrate at 0.1 to 100 uM by fluorescence assay; type: ADME; conditions: TDE = time-dependent effect
[20] = molecular target: T1, Cytochrome P450 3A4; test: Inhibition of human CYP3A4 by VG metabolism assay; type: ADME
[21] = molecular target: T3, Cytochrome P450 1A2 (Homo sapiens, UniProt P05177); test: Inhibition of CYP1A2 (unknown origin) coexpressed in Escherichia coli with human NADPH reductase using ethoxyresorufin as substrate after 10 mins by fluorescence assay; type: ADME; outline: as §1
T3 sequence (P05177 whole entry): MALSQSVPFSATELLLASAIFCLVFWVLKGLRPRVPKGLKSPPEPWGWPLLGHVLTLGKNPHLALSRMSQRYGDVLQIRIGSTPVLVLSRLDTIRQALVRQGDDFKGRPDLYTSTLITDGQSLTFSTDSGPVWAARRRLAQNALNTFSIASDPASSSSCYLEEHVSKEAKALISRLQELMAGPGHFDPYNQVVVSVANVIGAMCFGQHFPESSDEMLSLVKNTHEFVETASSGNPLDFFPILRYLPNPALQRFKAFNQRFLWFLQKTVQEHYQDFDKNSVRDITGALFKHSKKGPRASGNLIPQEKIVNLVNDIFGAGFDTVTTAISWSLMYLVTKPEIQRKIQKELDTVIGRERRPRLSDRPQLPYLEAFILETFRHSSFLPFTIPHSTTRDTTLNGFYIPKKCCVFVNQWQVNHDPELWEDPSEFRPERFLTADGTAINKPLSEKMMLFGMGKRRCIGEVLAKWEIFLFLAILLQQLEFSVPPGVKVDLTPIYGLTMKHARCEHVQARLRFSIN

[22] = system: Rattus norvegicus; test: Lymphopenia activity in oral dosed Lewis rat

T1 sequence (P08684 whole entry): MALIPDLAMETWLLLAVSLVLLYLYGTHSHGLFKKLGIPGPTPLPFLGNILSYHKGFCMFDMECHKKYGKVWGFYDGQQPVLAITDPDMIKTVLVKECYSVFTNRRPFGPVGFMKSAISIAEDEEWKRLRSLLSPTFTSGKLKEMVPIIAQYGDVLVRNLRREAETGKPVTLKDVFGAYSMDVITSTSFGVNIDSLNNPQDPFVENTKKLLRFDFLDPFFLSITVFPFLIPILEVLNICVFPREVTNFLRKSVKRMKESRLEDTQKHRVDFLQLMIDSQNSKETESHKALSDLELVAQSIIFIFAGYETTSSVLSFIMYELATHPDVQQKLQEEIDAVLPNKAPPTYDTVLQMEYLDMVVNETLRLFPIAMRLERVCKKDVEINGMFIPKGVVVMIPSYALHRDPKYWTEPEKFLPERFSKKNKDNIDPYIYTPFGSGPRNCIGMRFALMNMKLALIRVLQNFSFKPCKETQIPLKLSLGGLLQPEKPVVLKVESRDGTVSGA

## Cc1c2c(nn1-c1nnc(-c3ccc(OC(C)C)c(Cl)c3)s1)CCN(CCC(=O)O)C2
[1]
  inhibition (INH): tde
[2]
  IC50: > 50 µM
[3]
  fraction unbound at 4 h: 0.008
[4]
  Activity: Non-toxic
[5]
  CLH: 6 mL/min/g
[6]
  CLH: 4.2 mL/min/g
[7]
  fraction unbound at 4 h: 0.011
[8]
  CLH: 1.8 mL/min/g
[9]
  EC50: > 39.8 µM
[10]
  chromatographic logD: 1.03
[11]
  EC50: 0.00158 µM
[12]
  fraction unbound at 4 h: 0.014
[13]
  chromatographic logD: 1.53
[14]
  bioavailability: 52%
[15]
  IC50: > 50 µM
[16]
  IC50: > 50 µM
[17]
  chromatographic logD: 3.73
[18]
  IC50: > 50 µM
[19]
  inhibition (INH): tde
[20]
  IC50: > 50 µM
[21]
  IC50: > 50 µM
[22]
  IC50: 0.006 µM
